Measurements taken from the RNAGym collection of RNA variant scans (doi:10.1038/s41586-018-0170-7).

B1: tRNA (parent)
chain: GUUCCGUUGGCGUAAUGGUAACGCGUCUCCCUCCUAAGGAGAAGACUGCGGGUUCGAGUCCCGUACGGAACG

Variants of: B1
Assay: yeast fitness, log relative to wild type (ln ratio); higher = fitter; tRNA-Arg(CCU), competitive growth, 37 C, 1 M NaCl
In short: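 Fitness is the natural log of a genotype's generation count divided by that of the wild type. A combinatorial library of tRNA-Arg(CCU) variants sat on a HIS3 centromeric plasmid in BY4742 lacking the chromosomal gene, from two independent transformations. Pools grew 4 generations in SC-HIS at 30 °C, then ~6.5 generations (~26.5 h) in SC-HIS 1M NaCl at 37 °C, with three outputs per input. Generations came from OD-scaled log2 output/input frequency, inverse-variance weighted across replicates, with variants counted by 125 bp paired-end Illumina sequencing.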
With AGUCCGUUGGCGUAAUGGUAACGCGUCUCCCUCCUAAGGAGAAGAUUGCGGGUUCGAGUCCCGUAUGGGUCG the “yeast fitness (ln)” value was -0.128.
With AGUCCGUUGGCGUAAUGGUAACGCGUCUCCCUCCUAAGGAGAAGAUUGCGGGUUCGAGUCCCGUAUGGGGCG the “yeast fitness (ln)” value was -0.172.
For AGUCCGUUGGCGUAAUGGUAACGCGUCUCCCUCCUAAGGAGAAGAUUGCGGGUUCGAGUCCCGUACGGAUUG, the “yeast fitness (ln)” value was 0.00364.
With AGUCCGUUGGCGUAAUGGUAACGCGUUUCCCUCCUAAGGAGAAGACUGCGGGUUCGAGUCCCGUAUGGGGUG the “yeast fitness (ln)” value was -0.416.
For AGUCCGUUGGCGUAAUGGUAACGCGUCUCCCUCCUAAGGAGAAGAUUGCGGGUUCGAGUCCCGUAUGGGAUG, the “yeast fitness (ln)” value was -0.318.
For AGUCCGUUGGCGUAAUGGUAACGCGUCUCCCUCCUAAGGAGAAGAUUGCGGGUUCGAGUCCCGUAAGGGGUG, the “yeast fitness (ln)” value was -0.173.
With AGUCCGUUGGCGUAAUGGUAACGCGUUUCCCUCCUAAGGAGAAGACUGCGGGUUCGAGUCCCGUAAGGAGUG the “yeast fitness (ln)” value was -0.306.
In the case of AGUCCGUUGGCGUAAUGGUAACGCGUCUCCCUCCUAAGGAGAAGAUUGCGGGUUCGAGUCCCGUACGGAACG, the “yeast fitness (ln)” value is reported as -0.0473.
In the case of AGUCCAUUGGCGUAAUGGUAACGCGUCUCCCUCCUAAGGAGACGACUGCGGGUUCGAGUCCCGUACGGGUUG, the “yeast fitness (ln)” value is reported as -0.411.
With AGUCCGUUGGCGUAAUGGUAACGCGUUUCCCUCCUAAGGAGAAGACUGCGGGUUCGAGUCCCGUAUGGAACG the “yeast fitness (ln)” value was -0.174.
With AGUCCGUUGGCGUAAUGGUAACGCGUUUCCCUCCUAAGGAGAAGACUGCGGGUUCGAGUCCCGUAUGGGUUG the “yeast fitness (ln)” value was -0.511.
For AGUCCGUUGGCGUAAUGGUAACGCGUCUCCCUCCUAAGGAGAAGAUUGCGGGUUCGAGUCCCGUAAGGAAUG, the “yeast fitness (ln)” value was -0.0962.
In the case of AGUCCGUUGGCGUAAUGGUAACGCGUCUCCCUCCUAAGGAGAAGAUUGCGGGUUCGAGUCCCGUAAGGAUUG, the “yeast fitness (ln)” value is reported as -0.152.
In the case of AGUCCGUUGGCGUAAUGGUAACGCGUCUCCCUCCUAAGGAGAAGAUUGCGGGUUCGAGUCCCGUAAGGAGCG, the “yeast fitness (ln)” value is reported as -0.152.
In the case of AGUCCGUUGGCGUAAUGGUAACGCGUCUCCCUCCUAAGGAGAAGAUUGCGGGUUCGAGUCCCGUAAGGAUCG, the “yeast fitness (ln)” value is reported as -0.109.
For AGUCCGUUGGCGUAAUGGUAACGCGUCUCCCUCCUAAGGAGAAGAUUGCGGGUUCGAGUCCCGUAUGGAAUG, the “yeast fitness (ln)” value was -0.117.
With AGUCCGUUGGCGUAAUGGUAACGCGUCUCCCUCCUAAGGAGAAGACUGCGGGUUCGAGUCCCGUAAGGGGUG the “yeast fitness (ln)” value was -0.235.
For AGUCCAUUGGCGUAAUGGUAACGCGUCUCCCUCCUAAGGAGACGACUGCGGGUUCGAGUCCCGUACGGGGUG, the “yeast fitness (ln)” value was -0.29.
For AGUCCGUUGGCGUAAUGGUAACGCGUCUCCCUCCUAAGGAGAAGACUGCGGGUUCGAGUCCCGUAAGGAAUG, the “yeast fitness (ln)” value was -0.0937.
For AGUCCGUUGGCGUAAUGGUAACGCGUUUCCCUCCUAAGGAGAAGACUGCGGGUUCGAGUCCCGUAAGGGGUG, the “yeast fitness (ln)” value was -0.265.
For AGUCCGUUGGCGUAAUGGUAACGCGUCUCCCUCCUAAGGAGAAGAUUGCGGGUUCGAGUCCCGUACGGGGUG, the “yeast fitness (ln)” value was -0.457.
In the case of AGUCCGUUGGCGUAAUGGUAACGCGUCUCCCUCCUAAGGAGAAGAUUGCGGGUUCGAGUCCCGUAUGGGGUG, the “yeast fitness (ln)” value is reported as -0.195.
With AGUCCGUUGGCGUAAUGGUAACGCGUCUCCCUCCUAAGGAGAAGACUGCGGGUUCGAGUCCCGUAUGGAAUG the “yeast fitness (ln)” value was -0.201.
In the case of AGUCCGUUGGCGUAAUGGUAACGCGUCUCCCUCCUAAGGAGAAGACUGCGGGUUCGAGUCCCGUAUGGAUCG, the “yeast fitness (ln)” value is reported as -0.131.
In the case of AGUCCGUUGGCGUAAUGGUAACGCGUCUCCCUCCUAAGGAGAAGACUGCGGGUUCGAGUCCCGUAUGGAGCG, the “yeast fitness (ln)” value is reported as -0.161.
With AGUCCGUUGGCGUAAUGGUAACGCGUCUCCCUCCUAAGGAGAAGAUUGCGGGUUCGAGUCCCGUACGGAAUG the “yeast fitness (ln)” value was -0.25.
With AGUCCAUUGGCGUAAUGGUAACGCGUCUCCCUCCUAAGGAGAAGACUGCGGGUUCGAGUCCCGUACGGAACG the “yeast fitness (ln)” value was -0.0537.
In the case of AGUCCGUUGGCGUAAUGGUAACGCGUCUCCCUCCUAAGGAGAAGACUGCGGGUUCGAGUCCCGUAAGGAGUG, the “yeast fitness (ln)” value is reported as -0.191.
With AGUCCGUUGGCGUAAUGGUAACGCGUUUCCCUCCUAAGGAGAAGACUGCGGGUUCGAGUCCCGUAAGGGUCG the “yeast fitness (ln)” value was -0.187.
For AGUCCGUUGGCGUAAUGGUAACGCGUUUCCCUCCUAAGGAGAAGACUGCGGGUUCGAGUCCCGUACGGAAUG, the “yeast fitness (ln)” value was -0.108.
For AGUCCGUUGGCGUAAUGGUAACGCGUCUCCCUCCUAAGGAGAAGACUGCGGGUUCGAGUCCCGUAUGGAACG, the “yeast fitness (ln)” value was -0.159.
For AGUCCGUUGGCGUAAUGGUAACGCGUCUCCCUCCUAAGGAGAAGACUGCGGGUUCGAGUCCCGUAAGGAACG, the “yeast fitness (ln)” value was -0.0852.
In the case of AGUCCGUUGGCGUAAUGGUAACGCGUUUCCCUCCUAAGGAGAAGACUGCGGGUUCGAGUCCCGUAUGGGGCG, the “yeast fitness (ln)” value is reported as -0.26.
For AGUCCGUUGGCGUAAUGGUAACGCGUUUCCCUCCUAAGGAGAAGACUGCGGGUUCGAGUCCCGUAUGGGUCG, the “yeast fitness (ln)” value was -0.35.
With AGUCCGUUGGCGUAAUGGUAACGCGUUUCCCUCCUAAGGAGAAGACUGCGGGUUCGAGUCCCGUAUGGAGCG the “yeast fitness (ln)” value was -0.194.
In the case of AGUCCGUUGGCGUAAUGGUAACGCGUUUCCCUCCUAAGGAGAAGACUGCGGGUUCGAGUCCCGUAUGGAUCG, the “yeast fitness (ln)” value is reported as -0.174.
For AGUCCGUUGGCGUAAUGGUAACGCGUCUCCCUCCUAAGGAGAAGAUUGCGGGUUCGAGUCCCGUAAGGGUUG, the “yeast fitness (ln)” value was -0.385.
In the case of AGUCCGUUGGCGUAAUGGUAACGCGUCUCCCUCCUAAGGAGAAGACUGCGGGUUCGAGUCCCGUAUGGGGUG, the “yeast fitness (ln)” value is reported as -0.165.
